Assays:
Cannabinoid receptor 1 [1] = molecular target: T1, Cannabinoid receptor 1 (Homo sapiens, UniProt P21554); assay: Displacement of [3H]CP55940 from human CB1 receptor expressed in CHO cell membranes; type: cell-based
Liver = assay: Stability of compound in human liver S9 fractions assessed as compound remaining at 10 uM incubated for 60 mins by mass spectrometric analysis; type: ADME, subcellular, Liver S9 fraction; conditions: s9, 1 h
Method in brief: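 Mixed-gender pooled human hepatic S9 at 1 mg/mL; compound at 10 µM final in 50 mM potassium phosphate pH 7.4, 3 mM MgCl2 with NADPH regenerating system (1 mM NADP, 5 mM glucose-6-phosphate, 1 unit/mL G6PDH); triplicates, 60 min; quenched with 3 volumes acetonitrile; LC–MS quantified against matrix standard curves; percent parent remaining.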

Cannabinoid receptor 2 = Cannabinoid receptor 2 (Homo sapiens, UniProt P34972); assay: Displacement of [3H]CP55940 from human CB2 receptor expressed in CHO cell membranes
Chain of Cannabinoid receptor 2 (P34972 whole entry): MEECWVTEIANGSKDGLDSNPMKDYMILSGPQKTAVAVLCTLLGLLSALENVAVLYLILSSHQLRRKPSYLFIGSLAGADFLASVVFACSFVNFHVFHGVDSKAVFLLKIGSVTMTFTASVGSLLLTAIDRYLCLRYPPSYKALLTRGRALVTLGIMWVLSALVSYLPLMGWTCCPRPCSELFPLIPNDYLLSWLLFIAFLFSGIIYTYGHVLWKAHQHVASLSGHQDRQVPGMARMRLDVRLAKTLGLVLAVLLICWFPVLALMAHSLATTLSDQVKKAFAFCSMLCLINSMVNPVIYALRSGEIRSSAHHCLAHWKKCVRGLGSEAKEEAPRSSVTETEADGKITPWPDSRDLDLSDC

MDCK = assay: Permeability across apical to basolateral side of MDCK cell BBB penetration model expressing human mdr1 at 10 uM incubated for 1 hr by mass spectrometric analysis; type: ADME, cell-based, Canis lupus familiaris; conditions: dog
Method in brief: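 MDCK cells transfected with human MDR1 grown 4 days to confluence on Transwell-type filters in DMEM/F12 with 10% FBS and antibiotics. Compound added apically at 10 µM in HBSS with 25 mM glucose, HEPES pH 7.4; 1 h at 37 °C; apical and basal samples quantified by LC–MS/MS (MRM); percent apical-to-basal transport.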

[2] = Permeability of compound across apical to basal compartment in PBS at pH 5.5 at 10 uM after 4 hrs by PAMPA; type: ADME; conditions: pH 5.5, 4 h
Method in brief: (§1)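 PAMPA kit per manufacturer; compound at 10 µM final added to the apical compartment in PBS at pH 5.5 or 7.4; incubated 4 h at room temperature; both compartments sampled and measured by LC–MS; percent apical-to-basal transport, mean of 3.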

[3] = Permeability of compound across apical to basal compartment in PBS at pH 7.4 at 10 uM after 4 hrs by PAMPA; type: ADME; conditions: pH 7.4, 4 h; method in brief: as §1
Homo sapiens = organism: Homo sapiens; assay: Selectivity ratio of Ki for human CB2 receptor to Ki for human CB1 receptor
Method in brief: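 Ki values from displacement of [³H]CP55940 in membranes of CHO cells overexpressing human CB1 or human CB2; ratio taken as Ki(CB2)/Ki(CB1). Binding was run only on compounds with apparent Ke <50 nM in the CB1 calcium assay.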

[4] = Plasma concentration in Sprague-Dawley rat at 10 mg/kg, po after 4 hrs by LC-MS/MS analysis; type: ADME, organism-based
Method in brief: (§2)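 Male Sprague Dawley rats (10 weeks on arrival, acclimated; 12 weeks at dosing, n=3) given a single oral gavage bolus of 10 mg/kg in 90% corn oil/10% DMSO. Sacrificed 4 h post-dose; brain and plasma collected; parent compound quantified by LC–MS/MS; mean and SD reported.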

[5] = Drug uptake in Sprague-Dawley rat brain at 10 mg/kg, po after 4 hrs by LC-MS/MS analysis; type: ADME, organism-based; conditions: read-out: Drug uptake; method in brief: as §2
[6] = Ratio of drug level in Sprague-Dawley rat brain to plasma at 10 mg/kg, po after 4 hrs by LC-MS/MS analysis; type: ADME, organism-based; method in brief: as §2
Cannabinoid receptor 1 [7] = molecular target: T1, Cannabinoid receptor 1; assay: Inverse agonist activity at human CB1 receptor expressed in CHO cells assessed as increase in intracellular calcium mobilization after 90 secs by Calcein-4 AM-staining based FLIPR assay; type: functional, cell-based
[8] = Ratio of drug level in Sprague-Dawley rat brain to plasma at 10 mg/kg, ip; type: ADME, organism-based; conditions: read-out: BPR
Cannabinoid receptor 1 [9] = molecular target: T1, Cannabinoid receptor 1; conditions: CHO-K1

T1 sequence (P21554 whole entry): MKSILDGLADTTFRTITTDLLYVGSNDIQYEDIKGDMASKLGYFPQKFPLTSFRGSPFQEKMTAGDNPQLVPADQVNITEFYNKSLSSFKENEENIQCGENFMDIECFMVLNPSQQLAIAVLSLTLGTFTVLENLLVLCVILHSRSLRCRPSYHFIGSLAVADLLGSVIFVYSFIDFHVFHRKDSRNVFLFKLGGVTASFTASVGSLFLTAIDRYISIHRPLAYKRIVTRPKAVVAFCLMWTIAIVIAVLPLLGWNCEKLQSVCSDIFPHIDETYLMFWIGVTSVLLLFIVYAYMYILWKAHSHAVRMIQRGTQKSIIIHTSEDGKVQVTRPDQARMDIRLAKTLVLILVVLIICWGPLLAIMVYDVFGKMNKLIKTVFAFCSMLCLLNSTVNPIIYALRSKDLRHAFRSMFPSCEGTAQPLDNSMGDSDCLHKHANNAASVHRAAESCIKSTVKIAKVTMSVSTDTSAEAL

Kp [8]	SMILES	Ki (Cannabinoid receptor 1 [1])	Stability (Liver)	Ki (Cannabinoid receptor 2)	permeability (MDCK)	permeability [2]	permeability [3]	Ratio Ki (Homo sapiens)	concentration at 4 h [4]	concentration at 4 h [5]	BPR [6]	EC50 (Cannabinoid receptor 1 [7])	Ke (Cannabinoid receptor 1 [9])
–	Cc1c(C(=O)NC2CCN(S(=O)(=O)c3ccccc3)CC2)nn(-c2ccc(Cl)cc2Cl)c1-c1ccc(Cl)cc1	0.043 µM	> 90%	> 20 µM	< 1%	0.03%	0.1%	–	–	–	–	–	–
–	Cc1c(C(=O)NC2CCN(S(=O)(=O)CC(C)C)CC2)nn(-c2ccc(Cl)cc2Cl)c1-c1ccc(Cl)cc1	0.0435 µM	> 90%	6.21 µM	< 1%	0.1%	0.2%	143	–	–	–	–	–
–	CCCCC(=O)N1CCC(NC(=O)c2nn(-c3ccc(Cl)cc3Cl)c(-c3ccc(Cl)cc3)c2C)CC1	0.0145 µM	72%	1.78 µM	< 1%	1.1%	1.8%	123	–	–	–	–	–
–	CCS(=O)(=O)N1CCC(NC(=O)c2nn(-c3ccc(Cl)cc3Cl)c(-c3ccc(Cl)cc3)c2C)CC1	0.0444 µM	68%	4.41 µM	< 1%	0.1%	0.05%	99	–	–	–	–	–
–	Cc1c(C(=O)NC2CCN(C(=O)C(F)(F)F)CC2)nn(-c2ccc(Cl)cc2Cl)c1-c1ccc(Cl)cc1	0.0019 µM	74%	1.04 µM	< 1%	0.4%	0.2%	548	–	–	–	–	–
–	Cn1c(=O)c2c(ncn2C)n(C)c1=O [CAFFEINE]	–	–	–	80%	–	–	–	–	–	–	–	–
–	CCCOC(=O)N1CCC(NC(=O)c2nn(-c3ccc(Cl)cc3Cl)c(-c3ccc(Cl)cc3)c2C)CC1	0.00882 µM	66%	1.54 µM	< 1%	1.4%	1.9%	175	455 ng/mL	69 ng/g	15%	0.02 µM	–
< 0.04	Cc1c(C(=O)N2CCC(NC(=O)NC(C)(C)C)(c3ccccc3)CC2)nn(-c2ccc(Cl)cc2Cl)c1-c1ccc(Cl)cc1	–	–	–	–	–	–	–	–	–	–	–	–
–	Cc1c(C(=O)NC2CCN(S(=O)(=O)CCC(F)(F)F)CC2)nn(-c2ccc(Cl)cc2Cl)c1-c1ccc(Cl)cc1	0.0096 µM	> 90%	4.72 µM	< 1%	0.1%	0.1%	492	–	–	–	–	–
–	Cc1c(C(=O)NC2CCN(C(=O)OC(C)C)CC2)nn(-c2ccc(Cl)cc2Cl)c1-c1ccc(Cl)cc1	0.0064 µM	82%	1.93 µM	< 1%	0%	0.1%	301	–	–	–	–	–
< 0.04	Cc1c(C(=O)NC2CCN(C(=O)OC(C)(C)C)CC2)nn(-c2ccc(Cl)cc2Cl)c1-c1ccc(Cl)cc1	–	–	–	–	–	–	–	–	–	–	–	–
–	Cc1c(C(=O)NC2CCN(C(=O)CC(C)C)CC2)nn(-c2ccc(Cl)cc2Cl)c1-c1ccc(Cl)cc1	0.0289 µM	72%	1.81 µM	1%	3.3%	3.6%	63	–	–	–	–	–
–	Cc1c(C(=O)NC2CCN(C(=O)C3CCCC3)CC2)nn(-c2ccc(Cl)cc2Cl)c1-c1ccc(Cl)cc1	0.0092 µM	62%	2.5 µM	< 1%	0.2%	0.2%	271	–	–	–	–	–
–	CCCCOC(=O)N1CCC(NC(=O)c2nn(-c3ccc(Cl)cc3Cl)c(-c3ccc(Cl)cc3)c2C)CC1	–	–	–	–	–	–	–	–	–	–	–	88 nM
–	Cc1c(C(=O)NC2CCN(C(=O)c3ccccc3)CC2)nn(-c2ccc(Cl)cc2Cl)c1-c1ccc(Cl)cc1	0.0075 µM	> 90%	1.73 µM	< 1%	0.3%	0.2%	230	–	–	–	–	–
